Tested on: MS2 coat protein
Experiment: apparent Kd, MS2 coat protein; higher = weaker binding; RNA-MaP array; FMN 200 µM where present
Summary of the method: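 In 100 mM Tris-HCl pH 7.5, 80 mM KCl, 4 mM MgCl2, BSA, DTT, yeast tRNA and Tween-20, SNAP-549-labelled MS2 coat protein was titrated from 0.7 or 1.5 nM, doubling to 3 µM, over designs transcribed by stalled E. coli RNA polymerase on Illumina sequencing-chip clusters. This was done first without ligand, then with ligand held constant. After green signal was normalised to red-channel RNA signal and control-cluster median Fmax, the apparent Kd was taken as the median of filtered per-cluster binding-curve fits.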

[1] = designed as: ON switch for flavin mononucleotide, no ligand
[2] = ligand present: flavin mononucleotide, designed as: ON switch for flavin mononucleotide
[3] = designed as: OFF switch for flavin mononucleotide, no ligand
[4] = ligand present: flavin mononucleotide, designed as: OFF switch for flavin mononucleotide

Sequence | apparent Kd [1] | apparent Kd [2] | apparent Kd [3] | apparent Kd [4]
AAAAAAAAAACAUAGGAUAUCCGGGCCGGGACAUGAGGAUCACCCAUGUCAAAAAAAAUUGGCCCGGAGAAGGAUGAAAAAAAAAA | 15.5 nM | 14.9 nM | – | –
AAAAAAAAAAGAGAGGAUAUCCAAAAAAAAACAUGAGGAUCACCCAUGUAAAAAAAAAAAAAAUGGGAGAAGGCUCAAAAAAAAAA | 89.7 nM | 23.2 nM | – | –
AAAAAAAAAAGUCAGGAUAUACAAAUUUUUACAUGAGGAUCACCCAUGUUAAGGAAAAAAAAAAAGUAGAAGGGACAAAAAAAAAA | 27.3 nM | 17.6 nM | – | –
AAAAAACAAGGAUAUACGGAUGAAGAUUGUCUUAAUUUUUGACAUGAGGAUCACCCAUGUAGAAGGUGUUAAAA | – | – | 198 nM | 342 nM
AAAAAACAUGAGGAUCACCCAUGUAAGGAUAUGCGAAAAAAAAAAAAAAAAAAAAAAAGCAGAAGGUACAAAAA | – | – | 99.1 nM | 94.9 nM
AAAAAACAUGAGGAUCACCCAUGUAAUACAACGUCAGGAUAUUGAUUUUAUUAUGUAUUGCAAGAAGGGACUUGUA | 72.1 nM | 25.4 nM | – | –
AAAAAACAUGAGGAUCACCCAUGUCAGGAUAUCCGAAAAAAAAAAAAAAAAAAAAAAAGGAGAAGGGACAAAAA | – | – | 100 nM | 83.8 nM
AAAAAACAUGAGGAUCACCCAUGUGAGGAUAUCUGAAAAAAAAAAAAAAAAAAGAAAAAGAGAAGGCGCAAAGA | – | – | 124 nM | 65.2 nM
AAAAAACAUGAGGAUCACCCAUGUGAGGAUAUGACUUAAAUAAAGAAAGAAGAAAUAGUCAGAAGGCACAAAUA | – | – | 54.5 nM | 70.4 nM
AAAAAGUCAGGAUAUAUCAAAGCCUAUGAAAGUGGGAAAGGGUAGAAGGGACAUGAGGAUCACCCAUGUAAAAA | – | – | 52 nM | 50.3 nM
AAAAAGUCAGGAUAUCGAAAAAAAAAAAAAAAAAAAAAAAACGAGAAGGGACAUGAGGAUCACCCAUGUAAAAA | – | – | 63.7 nM | 69.6 nM
AAAAAGUGAGGAUAUACAUGAGGAUCACCCAUGUGAAAUCGGAAAAAAAAGGAAAAAAGUAGAAGGCACAAAAA | – | – | 24.2 nM | 24.3 nM
AAAAAGUGAGGAUAUACGAAAAAAAAAAAAAAAAAAGGUGAACAUGAGGAUCACCCAUGUAGAAGGCACAAAAA | – | – | 311 nM | 243 nM
AAAAAGUGAGGAUAUCGAAAAAAAAAAAAAAAAAAAAAAAACGAGAAGGCACAUGAGGAUCACCCAUGUAAAAA | – | – | 35.8 nM | 44.9 nM
AAAAAGUGAGGAUAUGCUGCUCGUCACUUGCGUGAUGAGUAGCAGAAGGCACAUGAGGAUCACCCAUGUAAAGA | – | – | 39 nM | 49.7 nM
AAAACACAUGAGGAUCACCCAUGUGAGGAUAUGUCCAUGCUCGGCAAACCGGGCAUGGACAGAAGGCACAUAAA | – | – | 45 nM | 46.7 nM
AAAACAUACCGAGGAUAUUCAUUUAAUAAAUAAACAUGAGGAUCACCCAUGUGGCAAAAGCCUAGGGAGAAGGCGGAAUGCUAA | 33.4 nM | 26.5 nM | – | –
AAAACAUGAGGAUCACCCAUGUAAAGAUCGGAAAGUUAGAGUGAGGAUAUACAAAAUUUUAUAUAGUAGAAGGCACUGGGUACA | 34.6 nM | 33.5 nM | – | –
AAAACAUGAGGAUCACCCAUGUAAAGAUCGGUUAAUGAAAGUGAGGAUAUACAAAAUUUUAUAGAGUAGAAGGCACUGGGUACA | 28.7 nM | 30.1 nM | – | –

Sequence | apparent Kd [1] | apparent Kd [2] | apparent Kd [3] | apparent Kd [4]
AAAACAUGAGGAUCACCCAUGUAUAGAUCGGUUAAUAGAAGUGAGGAUAUGCUUAAAAUAAGGUAGCAGAAGGCACUGGGUACA | 23.9 nM | 25.1 nM | – | –
AAAACAUGAGGAUCACCCAUGUUUAGAUCGGUCGAUAGAGGUGAGGAUAUACUAAGUUAAGGCUGGUAGAAGGCACUGGGUACA | 62.4 nM | 42 nM | – | –
AAAACCUCAUGAGGAUAUCCAACAUGAGGAUCACCCAUGUUAGUCUCAGUACCAGGUACUAGAGAGGAGAAGGCAUGCCAGGGC | 78.6 nM | 27.5 nM | – | –
AAAACGGCGCGUCCCGCACCAACUACAGAAGGCCAACAUGAGGAUCACCCAUGUACAAACUAGAUGGAGGAUAUGUAGGUUCUA | 6.76 nM | 4.63 nM | – | –
AAAAGAAUAAAAGGAUAUAGGAAAGGAAGUGUACUAGAAGGUUUGUUAACAUGAGGAUCACCCAUGUGCUCAGACACAGGGUGC | – | – | 124 nM | 167 nM
AAAAGCUCAGGAUAUACGGUCUGUUGUUGAGAAAUAUCGAAACAUGAGGAUCACCCAUGUAGAAGGGAGCGAAA | – | – | 223 nM | 599 nM
AAAAGUACAGGAUAUACAUGAGGAUCACCCAUGUAGAAAGGAAGUGUAAAAAAAAAGUGUAGAAGGGUGCAUGA | – | – | 33.1 nM | 27.9 nM
AAAAUCUAUUGAGGAUAUCGUUCUUAAAGAGAAUGAGAAGGCAAACAAUCAUGAGGACAUGAGGAUCACCCAUGUUGUGACCAU | 19.9 nM | 10.3 nM | – | –
AAAAUGUAAGGAUAUAGCCGGAACCCAGGGUUUGGACCCGGCUAGAAGGUACAUGAGGAUCACCCAUGUAAGAA | – | – | 17.2 nM | 22.8 nM
AAACAGUACGAGAAGGGCUACAUGAGGAUCACCCAUGUAGACGGUCGUGUGGCAGGAUAUCGAACGCACCCGAAACGGUGUGUU | – | – | 5.07 nM | 7.03 nM
AAACCGCUAGGAUAUACGAAAUAAAACUCUGUACUUGAGGUACAUGAGGAUCACCCAUGUAGAAGGAGCUCGGA | – | – | 119 nM | 229 nM
AAACGGAUCCGCGGUUGAUGCUAACUAGAAGGGCAGGUCACAUGAGGAUCACCCAUGUAGUAUAUGUAGGAUAUAGGAAGCGUG | 140 nM | 26.9 nM | – | –
AAAGAAACAGGAUAUGUAGGCUGCGACAUGAGGAUCACCCAUGUGUCGGUAUACAGUCCUAUAGAAGGGUUAUGAC | – | – | 15.5 nM | 20.1 nM
AAAGAGCAAGGAUAUACAUGAGGAUCACCCAUGUAGUACGUGAACCAGGUUUUCCUGAGUAGAAGGUGCAGACA | – | – | 36 nM | 34.3 nM
AAAGGAGGGAGGACCGUACAUGAGGAUCACCCAUGUAUAUCACAGGAUAUAGCAUGUUUAGGCAUCUAGAAGGGUGAUCGGUCA | 186 nM | 37.7 nM | – | –
AAAGUUGGUAGGCCCUCGGAACAUGAGGAUCACCCAUGUAAGGAGGAUAUGCCCGGUACCCGCUGGUAGAAGGCCUUAUAAGAA | – | – | 7.46 nM | 23.5 nM
AAAUAAAGGACUAAGGAUAUAUCACAUGAAACAUGAGGAUCACCCAUGUAAUAAUACAAAGGGUGAUAGAAGGUAGUCCACAAACA | 55.7 nM | 20.5 nM | – | –
AAAUAAAUGUAAGGAUAUCGGUUUCAGAGAACGCGAGAAGGUACAUGAGGAUCACCCAUGUUCCGUUGGGUUAACUUGAUCGCC | – | – | 7.14 nM | 13.6 nM
AAAUAGAUCCGAGGAUAUACAAUCCGGAAACGGUACAUGAGGAUCACCCAUGUAGAAGGCGGAUCUACAGGUACUAAAGUAAAA | – | – | 10.8 nM | 10.8 nM

Sequence | apparent Kd [1] | apparent Kd [2] | apparent Kd [3] | apparent Kd [4]
AAAUCGAGUGUAGGAUAUGCACAGUUUGACCGUGCAGAAGGACACAUGAGGAUCACCCAUGUUAGCUCAUGGGCGGUGACUUAG | – | – | 92.2 nM | 82.2 nM
AAAUCUCAGAUAGGAUAUAUAGGAUAACUUAAGACCUAACAUGAGGAUCACCCAUGUGAUUAUUCGUAGAAGGAUCAUUGAACC | 210 nM | 233 nM | – | –
AAAUUAAGGAGAGGAUAUUGACAUGAGGAUCACCCAUGUAUUUGGGAGUGUUUACUGAAUUCUUACGAGAAGGCUUACGAAAUU | – | – | 308 nM | 234 nM
AAAUUGCUAGAGGAUAUCGGAUAGGAUCUAUCGCGAGAAGGUUGGACAUGAGGAUCACCCAUGUUCUGUUGGGA | – | – | 24.4 nM | 26.1 nM
AAAUUGUCAGGAUAUCCUGCUAUACGCAAUAUGUAUUCACGGGAGAAGGGACAUGAGGAUCACCCAUGUUUGAA | – | – | 21.5 nM | 30 nM
AAAUUUAACGAAGGAUAUGCUUACAUGAGGAUCACCCAUGUGUGCCUUGUGUUGCUGAUUAGGUUGCAGAAGGUCGUAUACAUA | – | – | 124 nM | 684 nM
AAAUUUAACGAAGGAUAUGGUUACAUGAGGAUCACCCAUGUAAUGGCUGUGAUAUUGAUUAAGUUCCAGAAGGUCGUAUACAUA | – | – | 52.4 nM | 192 nM
AAAUUUAACGAAGGAUAUGGUUACAUGAGGAUCACCCAUGUAAUGGUUGUGAUAUUGAUUAAGUUCCAGAAGGUCGUAUACAUA | – | – | 97.8 nM | 279 nM
AAAUUUUGUCAAGGAUAUGUAUAAUUGAGUUGAAAACAUGAGGAUCACCCAUGUAUAUGGUGGGAACAGAAGGUGAAUAAGUAA | – | – | 195 nM | 151 nM
AACAAACAUGAGGAUCACCCAUGUCAGGAUAUCGAAACAACAAACAACAAACAACAAACGAGAAGGGACAACAA | – | – | 25.6 nM | 28.3 nM
AACAAACAUGAGGAUCACCCAUGUCAGGAUAUGCAAACAACAAACAACAAACAACAAAGCAGAAGGGACAACAA | – | – | 23.7 nM | 30.2 nM
AACAAAGACACAGGAUAUCCACAAAUACAUGAGGAUCACCCAUGUUCGAAAGGAGAAGGGUGGCACCGGUACAAUCUGGUUAUC | 275 nM | 89.3 nM | – | –
AACACGUGAGGAUAUACAUGAGGAUCACCCAUGUUGGUACAAUCCUGUCCGACUAUCCGUAGAAGGCAUUGACU | – | – | 38.7 nM | –
AACAGCACAGGAUAUACAUGAGGAUCACCCAUGUGAGAAUUAAGUGGCGUACCACAAAGUAGAAGGGUGCUGGA | – | – | 37.1 nM | 286 nM
AACAGCUCGUCAGGAUAUAUAUACUUAUAUUGUAUUUAUGUACAUGAGGAUCACCCAUGUUGUUAGUAGAAGGGACGAGCUGAA | – | – | 7.61 nM | 7.16 nM
AACAGCUCGUCAGGAUAUAUUUUCCUUUUAUGUAUUUAUGUACAUGAGGAUCACCCAUGUUGAUAGUAGAAGGGACGAGCUGAA | – | – | 13.8 nM | 34.4 nM
AACAGUACAGGAUAUACAUGAGGAUCACCCAUGUGAUAUUUAAGUGGCGUACCACAAAGUAGAAGGGUACUGGA | – | – | 21.9 nM | 85.6 nM
AACAUGUCAGGAUAUAUGACAUGGCUCUUCGGAGCAAGCUCAUAGAAGGGACAUGAGGAUCACCCAUGUAGAGC | – | – | 21.1 nM | 25.2 nM

From the EternaBench riboswitch data
